# S1P4 agonist – agonists of human S1P4 receptor | activation, % at 4.98 µM | S1P4-expressing cell line, agonist reporter assay | O95977 | 0.35% of 220,000 active; in the data active = activation above about 11%;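 also: 0% = DMSO vehicle and 100% = reference agonist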
# Target sequence (O95977 whole entry, looked up): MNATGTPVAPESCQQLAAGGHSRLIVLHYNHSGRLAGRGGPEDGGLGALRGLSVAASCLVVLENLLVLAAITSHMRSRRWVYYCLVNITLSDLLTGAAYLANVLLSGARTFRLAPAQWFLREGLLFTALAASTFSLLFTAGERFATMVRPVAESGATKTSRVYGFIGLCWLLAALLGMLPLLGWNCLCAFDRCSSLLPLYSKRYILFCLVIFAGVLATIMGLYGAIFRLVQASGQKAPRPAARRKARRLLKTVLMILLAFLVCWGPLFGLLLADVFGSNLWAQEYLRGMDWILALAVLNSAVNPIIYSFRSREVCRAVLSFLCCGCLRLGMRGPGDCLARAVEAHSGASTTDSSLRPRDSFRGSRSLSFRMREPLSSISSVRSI
# S1P3 antagonist – blocks the human S1P3 receptor; Q99500; 0.27% of 170,000 active; inhibition, % at 4.98 µM; CHO S1P3 NFAT-BLA reporter, FRET fluorescence, antagonist mode; AID 485;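 active = inhibition above the plate cutoff, the mean inhibition of test wells on that plate plus 3 SD, cut at about 28% in these data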;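 also: cells challenged with S1P at its EC80 of 0.8 µM; blue over green emission ratio from cleaved BLA substrate after 4 h stimulation; 0% = S1P-stimulated wells and 100% = unstimulated DMSO-only wells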
# S1P4 antagonist – blocks the human S1P4 receptor; inhibition, % at 4.98 µM; S1P4-expressing cells, antagonist mode, reporter read-out; 0.26% of 220,000 active; AID 1510; in the data active = inhibition above about 29%;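 also: 0% = wells stimulated with agonist and 100% = vehicle wells without agonist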
# Mdm2 ligase inh – blocks human Mdm2 ubiquitin ligase activity | Q00987 | 0.11% of 210,000 active | cell-based MDM2 ubiquitination luciferase reporter, 2 h; 0 = plate control, 100 = twice control, blank-subtracted | signal enhancement, % at 5 µM;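 active = signal enhancement of 30% or more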;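 also: luminescence tracks abundance of the self-degrading MDM2-luciferase fusion protein; higher signal means inhibition of MDM2 E3 ligase activity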
#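 Assay system: stable mammalian line carrying autodegrading MDM2–luciferase fusion reporter; amount: 2000 cells seeded into each well; buffer or medium: DMEM; benchmarks: plate control and blank wells; signal: luciferase luminescence; timing: 2 h compound exposure at 37 °C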
# Lmaj promast – inhibitors of Leishmania major promastigote growth. Leishmania major promastigotes, resazurin fluorescence viability. inhibition, % at 10 µM. 9% of 200,000 active; in the data active = inhibition above about 50%;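 also: promastigotes grown with compound for 44 hours at 28 °C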
# S1P4 antag cf – human S1P4 antagonism, confirmation; shares compounds with S1P4 antagonist; S1P4-expressing cell line, antagonist mode, reporter read-out; inhibition, % at 4.98 µM; 71% of 520 active; in the data active = inhibition above about 30%
# S1P1 antag – human S1P1 antagonism as S1P4 antagonist counter-screen; shares compounds with S1P4 antagonist; cell-based S1P1 antagonist counterscreen, inhibition; inhibition, % at 4.98 µM; 37% of 520 active; AID 1564; in the data active = inhibition above about 40%;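 also: receptor stimulated with S1P near its EC80; 0% = agonist stimulated wells and 100% = vehicle only wells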
# * marks the source's active call; other numbers are inactive results; nt = no result given. The full list was thinned out, with hits kept by preference.
SMILES,S1P4 agonist,S1P3 antagonist,S1P4 antagonist,Mdm2 ligase inh,Lmaj promast,S1P4 antag cf,S1P1 antag
N#CCCn1c(SCC(=O)Nc2ccc(N3CCOCC3)cc2)nc2ccccc21,1,-2,-22,-4,47,nt,nt
Cc1c(Br)c([N+](=O)[O-])nn1CC(=O)NCc1cccnc1,2,nt,-4,-9,9,nt,nt
CC(OC(=O)CCCCCN=C1NS(=O)(=O)c2ccccc21)C(=O)Nc1cc(Cl)cc(Cl)c1 (configuration not stated),0,12,-16,-8,0,nt,nt
COc1ccc(-c2cc(C#N)nc(Oc3ccc(Cl)cc3)n2)cc1,-1,-6,4,-16,-1,nt,nt
O=C(N/N=C/c1cccc2cccnc12)c1ccccc1O,-2,-14,32*,-41,nt,101*,79*
O=C(CC(SCCO)c1ccc2c(c1)OCO2)c1cccs1 (configuration not stated),-1,-11,36*,-22,73*,28,-21
CCOC(=O)c1c(NC(=O)OC)sc(C(=O)N(C)C)c1C,2,nt,44*,-9,2,-1,-3
CCOc1ccccc1OCC(=O)NCCc1ccc(S(N)(=O)=O)cc1,1,-10,-14,0,-9,nt,nt
CC(C)CC[n+]1ccn(-c2nc3ccccc3nc2[N-]S(=O)(=O)c2ccc(Cl)cc2)c1,1,-26,-8,-22,nt,nt,nt
Clc1ccc(-c2nnc(COc3ncnc4sccc34)o2)cc1,-1,-1,-23,-2,29,nt,nt
CC(CN1CCCCC1)OC(=O)Cc1ccc(Cl)cc1 (configuration not stated),-1,3,-13,-2,-7,nt,nt
Cn1c2c(c(=O)n(C)c1=O)C(C(F)(F)F)(C(F)(F)F)N=C(c1ccc(Cl)cc1)N2,1,nt,51*,0,100*,21,-19
COc1n[nH]c(C(=O)Nc2cc(F)ccc2C)c1[N+](=O)[O-],-1,3,-9,-11,17,nt,nt
CCCc1cnc(NCCNCC(O)COc2ccc(Cl)c(Cl)c2)nc1 (configuration not stated),-1,9,31*,-8,nt,25,64*
Cc1ccc(-c2nc(CS(=O)CC(=O)NC3CCC(C)CC3)c(C)o2)cc1 (configuration not stated),1,19,78*,-16,-1,12,34
COc1ccc(N(C(=O)CCl)C(C(=O)NCCc2ccccc2)c2cccs2)cc1 (configuration not stated),0,-8,30*,-14,100*,99*,16
OC(COc1ccc(CNCCc2ccc(C(F)(F)F)cc2)cc1)CN1CCCCC1 (configuration not stated),-2,-26,30*,-10,100*,41*,28
c1cnc(Oc2ccc(-c3nnco3)cc2)cn1,1,-33,37*,-14,8,4,27
O=C(CC(O)(c1ccccc1)C(F)(F)C(F)F)c1cccs1 (configuration not stated),2,0,-15,-5,9,nt,nt
CN(C)C(=S)NC1CCS(=O)(=O)C1 (configuration not stated),-1,-8,-11,-3,-3,nt,nt
N/C(Cc1ccc(Cl)cc1)=N\OC(=O)c1ccccc1,0,nt,4,-13,5,nt,nt
COC(=O)c1cn(Nc2ncc(C(F)(F)F)cc2Cl)c(=O)c2ccccc12,1,nt,38*,-17,1,31*,-3
O=[N+]([O-])c1ccc(N=Nc2c(Cl)cc(O)cc2Cl)cc1,1,3,31*,-47,nt,67*,18
CCOc1ccc(C(=O)C(CCC(CN(C)C)C(=O)c2ccc(OCC)cc2)CN(C)C)cc1 (configuration not stated),-3,13,43*,-18,100*,110*,52*
CC(C)N1CCC2(CC1)N=C(c1ccc3c(c1)OCO3)CC(c1cc(Cl)ccc1O)N2 (configuration not stated),0,10,35*,-8,100*,79*,23
COc1cc2c(cc1OC)CN(Cc1cc(=O)oc3cc(C)c(C)cc13)CC2,0,5,-6,-12,5,nt,nt
Cc1ccc(NC(=O)CN(C)C2CCCCC2)cc1Br,0,16,32*,3,9,19,39
CCOc1cc(CNCCc2ccc(S(N)(=O)=O)cc2)ccc1OCc1ccc(Cl)cc1,-6,nt,37*,-18,101*,40*,28
CCOc1cc(CNCCSc2nnnn2C)cc(Br)c1OCc1ccccc1F,1,nt,-17,-14,36,nt,nt
